ChEMBL document CHEMBL1125831, “Synthesis and quantitative structure-activity relationship analysis of 2-(aryl or heteroaryl)quinolin-4-amines, a new class of anti-HIV-1 agents” (J Med Chem, 1991)

Tests used:
[1] = In vitro toxicity on uninfected Phytohemagglutininin stimulated human PBM cell; assay type: cell-based
Outline: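 Human PBM cells stimulated with phytohemagglutinin and left uninfected. Cell toxicity reported as minimum toxic concentration (MTC).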

[2] = system: Human immunodeficiency virus 1; experiment: In vitro antiviral activity in Phytohemagglutininin stimulated human PBM cells infected with HIV-1 (strain LAV-1); assay type: functional, organism-based; details: Human immunodeficiency virus 1, PBMC
Outline: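 […] human PBM cells stimulated with phytohemagglutinin, then infected with HIV-1 strain LAV-1. Antiviral activity reported as median effective concentration (EC50).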

Compound | EC50 [2] [µM] | MTC [1] [µM]
CN(C)CCNc1cc(-c2ccc(Cl)cc2)nc2ccccc12 | 100 | 
CCN(CCN(C)C)c1cc(-c2cccnc2)nc2ccccc12 | 24.2 | 100
Nc1cc(-c2cccs2)nc2ccccc12 | 34.3 | 10
CCN(CCN(C)C)c1cc(-c2ccccn2)nc2ccccc12 | 13.2 | 
c1cncc(-c2cc(N3CCCCC3)c3ccccc3n2)c1 | 20 | 100
CN(C)CCNc1cc(-c2ccc(Br)cc2)nc2ccccc12 | 44.2 | 100
CN1CCN(c2cc(-c3ccccc3)nc3ccccc23)CC1 | 13.2 | 100
CCN(CCN(C)C)c1cc(-c2ccccc2)nc2ccccc12 | 34.8 | 
c1ccc(-c2cc(N3CCOCC3)c3ccccc3n2)nc1 | 18.5 | 
CC(C)Nc1cc(-c2ccccc2)nc2ccccc12 | 100 | > 100
CN(C)CCNc1cc(-c2ccc(F)cc2)nc2ccccc12 | 13.2 | 100
CN1CCN(c2cc(-c3ccco3)nc3ccccc23)CC1 | 15.8 | 
CCN(CCN(C)C)c1cc(-c2ccncc2)nc2ccccc12 | 100 | 100
CN1CCN(c2cc(-c3ccncc3)nc3ccccc23)CC1 | 68.2 | 
COc1ccc(-c2cc(NCCN(C)C)c3ccccc3n2)cc1 | 10.4 | 10
Nc1cc(-c2ccccc2)nc2ccccc12 | 25.7 | 
CC1CCCN(c2cc(-c3ccccc3)nc3ccccc23)C1 (stereo not given) | 16.7 | 100
CC1CCCCN1c1cc(-c2ccccc2)nc2ccccc12 (stereo not given) | 26.4 | 100
CCN(CCN(C)C)c1cc(-c2cccs2)nc2ccccc12 | 32.4 | 100
CC(C)(C)Nc1cc(-c2ccccc2)nc2ccccc12 | 100 | 
c1cncc(-c2cc(N3CCCC3)c3ccccc3n2)c1 | 33.7 | 100
CC(C)CNc1cc(-c2ccccc2)nc2ccccc12 | 50.6 | 100
CN(C)CCNc1cc(-c2ccncc2)nc2ccccc12 | 36.9 | 100

Stronger by EC50 [2], values ahead:

EC50 [2] [µM] | Compound | MTC [1] [µM]
0.57 | CN(C)CCNc1cc(-c2cccs2)nc2ccccc12 | 10
1.35 | CN(C)CCNc1cc(-c2ccccn2)nc2ccccc12 | 100
1 | CN1CCN(c2cc(-c3cccnc3)nc3ccccc23)CC1 | > 100
0.91 | CN(C)CCNc1cc(-c2ccco2)nc2ccccc12 | > 1
8.56 | Nc1cc(-c2ccccn2)nc2ccccc12 | 100
1 | Nc1cc(-c2cccnc2)nc2ccccc12 | 85.7
9.07 | CN1CCN(c2cc(-c3cccs3)nc3ccccc23)CC1 | 
4.47 | Cc1ccc(-c2cc(NCCN(C)C)c3ccccc3n2)cc1 | 10
4.08 | CC1CCN(c2cc(-c3ccccn3)nc3ccccc23)CC1 | 100
5.51 | CN1CCN(c2cc(-c3ccccn3)nc3ccccc23)CC1 | 
4.24 | CC1CCCCN1c1cc(-c2ccccn2)nc2ccccc12 (stereo not given) | 100
4.86 | CC1CCCN(c2cc(-c3ccccn3)nc3ccccc23)C1 (stereo not given) | 100
10 | CN(C)CCNc1cc(-c2ccccc2)nc2ccccc12 | 100
1.51 | CN(C)CCNc1cc(-c2cccnc2)nc2ccccc12 | > 100
2.81 | c1ccc(-c2cc(N3CCSCC3)c3ccccc3n2)nc1 | 
